The list is not random: actives were taken first. Their share in the collection is about 3.2%.
S100A4 inh HTS: blocks human S100A4 binding to myosin IIA peptide. S100A4/TAMRA-MyoIIA peptide fluorescence polarization. inhibition, % at 10.7 µM. actives 0.14% (n = 360,000). AID 652163;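 active = mean inhibition of at least 70% across replicates, with every replicate also reaching that level; inconclusive = mean inhibition reaches 70% but some replicates fall short; inactive = mean inhibition below 70%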
Target sequence (P26447 whole entry, looked up): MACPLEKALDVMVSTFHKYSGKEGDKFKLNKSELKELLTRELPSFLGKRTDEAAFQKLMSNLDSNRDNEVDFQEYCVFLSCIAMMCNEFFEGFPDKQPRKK
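System – human S100A4 monomer protein, biochemical binding assay · Buffer or medium – Calcium-containing HEPES buffer, pH 7.2 · Timing – 5 min between mix addition and reading · Also added – TAMRA-labelled myosin IIA heavy-chain peptide probe, 5 nM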
rRNA inh HTS: inhibitors of bacterial rRNA selective over humanized ribosomes | E. coli WT GFP vs humanized-ribosome RFP mutants, fluorescence, 24 h; hits give low values; DMSO median 0, no signal -100 | GFP signal change (wild-type ribosome), % (no concentration beside the values) | actives 1.6% (n = 350,000);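 active = significant combined selectivity score with lowered wild-type GFP, culture density cut under 30%, mutant RFP and density less affected; inactive = any of these conditions unmet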
Cneo AK release: Cryptococcus neoformans lysis via adenylate kinase release. lysis activity, % at 15 µM. C. neoformans lysis, adenylate kinase release luminescence, 4 h; normalised: neutral wells 0, clomiphene wells 100. actives 0.2% (n = 360,000);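 active = mean lysis activity across replicates of at least 80%, whatever share of replicates individually reach that level; inactive = mean lysis activity below 80%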
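Test system: log-phase Cryptococcus neoformans yeast cells. Input: 5 × 10^6 yeast cells/mL. Medium: fresh YPD growth medium. Doses: single dose. Incubation: static 4 h at 37 °C with compound, 1 h detection. Measured by: luminescent adenylate kinase detection reagent. Read-out: signal increase indicating cell lysis. Benchmarks: Clomiphene.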
PfHsp90 set2: growth inhibition of yeast expressing Plasmodium Hsp90; S. cerevisiae expressing PfHsp90, BacTiter-Glo ATP, 48 h; yeast lacking PDR1 and PDR3 efflux regulators; inhibition, % at 9.4 µM; actives 0.32% (n = 310,000); AID 504621;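 active = every replicate shows inhibition above about 80%, whatever the replicate mean, limit read from the data; inconclusive = mean inhibition reaches the set limit but some replicate falls short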;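 also: 0% = DMSO neutral controls and 100% = 20 µM radicicol positive controls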
AF4-AF9 inh: inhibitors of human MLL-AF4/AF9 interaction | AlphaScreen, biotin-AF4 peptide binding to FLAG-AF9 | inhibition, % at 10 µM | actives 0.47% (n = 350,000);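 active = every replicate reaching a set inhibition limit, whatever the replicate mean, cut at about 25% in these data; inconclusive = mean inhibition reaches that limit but some replicates miss it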;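 also: 0% = plate neutral control median and 100% = total signal loss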
Target sequence (P42568 whole entry, looked up): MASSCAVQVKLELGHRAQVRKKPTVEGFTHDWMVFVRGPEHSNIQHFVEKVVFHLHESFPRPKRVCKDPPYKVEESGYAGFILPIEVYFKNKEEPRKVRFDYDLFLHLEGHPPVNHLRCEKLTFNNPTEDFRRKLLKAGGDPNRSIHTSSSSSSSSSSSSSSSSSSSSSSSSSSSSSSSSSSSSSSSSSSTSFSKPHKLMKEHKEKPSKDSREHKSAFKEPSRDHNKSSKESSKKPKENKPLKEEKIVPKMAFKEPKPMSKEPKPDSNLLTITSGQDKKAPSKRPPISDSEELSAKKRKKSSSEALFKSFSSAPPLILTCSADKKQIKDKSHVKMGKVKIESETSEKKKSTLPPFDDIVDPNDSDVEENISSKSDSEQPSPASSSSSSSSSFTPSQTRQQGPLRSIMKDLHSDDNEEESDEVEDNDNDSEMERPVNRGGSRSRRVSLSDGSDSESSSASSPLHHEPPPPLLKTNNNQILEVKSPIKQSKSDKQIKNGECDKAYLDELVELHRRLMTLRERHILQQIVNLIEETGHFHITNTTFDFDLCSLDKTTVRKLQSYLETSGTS
DENV2 CPE: inhibitors of DENV2 cytopathic effect. actives 1.7% (n = 350,000). DENV2-infected cells, cytopathic effect rescue, plate reader. CPE inhibition, % at 9.99 µM; in the data active = CPE inhibition above about 20%, passing the limit was not always enough; inconclusive = no clear call, values can overlap the other calls; tested in BHK-21 cells;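 also: 0% = median of neutral control wells and 100% = median of positive control wells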
* hit, by the source's call; u = inconclusive; x = no result given; + = active, no number; ! = not active in a repeat.

SMILES	S100A4 inh HTS	rRNA inh HTS	Cneo AK release	PfHsp90 set2	AF4-AF9 inh	DENV2 CPE
CC(=O)[C@@]1(O)Cc2c(O)c3c(c(O)c2[C@H](O[C@H]2C[C@H](N)[C@H](O)[C@H](C)O2)C1)C(=O)c1ccccc1C3=O	+	73	12	x	25*	-13
O=C(O)COc1ccccc1/C=N/NC(=O)c1cc(-c2ccc(Cl)cc2)nc2ccccc12	u	-14	-5	-11	5	18
Cc1ccc(NC(=O)/C=C/c2ccc3c(c2)OCO3)cc1S(=O)(=O)N1CCOCC1	-6	-20*	-3	19	4	x
COc1ccc(-c2cnc3c(NC(C)=O)cc(-c4ccccc4OC)cn23)cc1OC	5	-7	-1	x	7	30*
CCC(=O)N1CCCCN2[C@@H](CO)[C@@H](c3ccc(-c4cccnc4)cc3)[C@@H]2C1	-1	4	-1	x	-3	16
CN(C)C(=O)C[C@@H]1CC[C@H](NC(=O)NC2CCCCC2)[C@H](CO)O1	-6	4	51	x	-2	x
Cc1nc([N+](=O)[O-])c(Br)n1CC(=O)c1cccc([N+](=O)[O-])c1	-1	-39*	x	-7	-1	0
O=C(C[C@H]1CC[C@H]2[C@@H](COC[C@H](O)CN2Cc2ccccc2)O1)NCc1ccccc1Cl	-3	-8	0	x	-1	-10
CNC[C@H]1OCc2ccccc2-c2ccccc2C(=O)N([C@H](C)CO)C[C@@H]1C	10	0	-3	x	-2	0
CO[C@H]1CN(C)C(=O)c2ccc(NC(=O)Nc3ccc(C(F)(F)F)cc3)cc2OC[C@H](C)NC[C@@H]1C	-6	-30	x	x	u	68*
CC1(C)CC(=O)C(C=NCC(N)=O)=C(O)C1	-14	-23*	-1	9	-1	5
C[C@@H]1CN([C@@H](C)CO)C(=O)CCCn2nncc2CO[C@@H]1CN(C)S(=O)(=O)c1ccccc1F	-1	-1	0	x	1	-2
CCOc1ccccc1OCC(=O)NC1CCSc2ccccc21 (configuration not stated)	2	-1	6	x	9	u
CNC[C@@H]1OCc2ccccc2-c2c(n(C)c3ccccc23)C(=O)N([C@H](C)CO)C[C@@H]1C	10	-1	1	x	2	33*!
C/C(=N\NC(=O)c1cc2ccccc2cc1O)c1ccccn1	-6	4	1	92*	-5	-2
CC(C)NC(=O)N(C)C[C@H]1Oc2ncc(C#CC3(O)CCCC3)cc2C(=O)N([C@@H](C)CO)C[C@@H]1C	-3	-4	-6	x	-3	32*
COc1ccc(CN(C)C[C@@H]2OCCCC[C@@H](C)Oc3ccc(NS(=O)(=O)c4cn(C)cn4)cc3C(=O)N([C@H](C)CO)C[C@H]2C)cc1	-5	0	-4	x	-13	-3
C[C@@H]1CN([C@H](C)CO)C(=O)c2cc(NS(=O)(=O)c3cccs3)ccc2O[C@H]1CN(C)S(=O)(=O)c1cn(C)cn1	-5	4	-2	x	-1	1
CC(=O)/C(C#N)=C1\NC(=O)C(Cc2ccc(C)c(Cl)c2)S1 (configuration not stated)	-8	-34	-4	-12	-1	87*
Cc1cc(C(=O)N/N=C/c2ccc(-c3ccc([N+](=O)[O-])cc3C)o2)n[nH]1	9	-41*	-2	-5	1	14
Cc1ccc(NC2=C(Cl)C(=O)OC2OC(=O)c2ccccc2)c(C)c1 (configuration not stated)	3	-41*	x	-1	0	5
CCN(C[C@H]1N[C@@](C)(C(=O)OC)[C@H]2C(=O)N(Cc3ccccc3)C(=O)[C@@H]12)S(=O)(=O)c1ccc(C)cc1	15	-21*	3	-1	-1	-2
C[C@H]1CN([C@@H](C)CO)C(=O)Cc2cc(NS(=O)(=O)c3ccc(F)cc3)ccc2O[C@@H]1CN(C)C(=O)Nc1ccccc1	-1	2	-3	x	-2	62*
CN(C)c1ccc2c(c1)[C@@H]1C[C@@H](CC(=O)O)O[C@@H](CO)[C@@H]1O2	19	6	4	x	-2	0
O=C(C[C@@H]1CC[C@@H]2[C@H](COC[C@H](O)CN2S(=O)(=O)c2cccc(Cl)c2)O1)NC1CCCC1	10	0	-4	x	8	-10
SMILES	S100A4 inh HTS	rRNA inh HTS	Cneo AK release	PfHsp90 set2	AF4-AF9 inh	DENV2 CPE
O=C(C[C@@H]1CC[C@H]2[C@@H](COC[C@H](O)CN2Cc2cc(F)ccc2F)O1)NCc1ccccc1	-4	-1	-3	x	-3	4
CC(=O)N(C)C[C@@H]1Oc2ncc(C#CCC3CCCC3)cc2C(=O)N([C@@H](C)CO)C[C@H]1C	4	-2	-5	x	-1	3
CN1[C@@H]2CN(C(=O)C3CCOCC3)c3ccccc3[C@@H]2[C@@H]1CO	-24	6	-1	x	-8	40*
COc1ccc(NC(=O)Nc2ccc3c(c2)C(=O)N([C@H](C)CO)C[C@@H](C)[C@@H](CN(C)S(=O)(=O)c2ccc(F)cc2)OCCCC[C@@H](C)O3)cc1	-2	2	-1	x	3	-5
Cc1ccnc(NS(=O)(=O)c2cccc([N+](=O)[O-])c2)c1	-6	8	-2	-9	-1	2
COc1ccc(S(=O)(=O)N(C)C[C@@H]2Oc3ccc(NC(=O)CCC(F)(F)F)cc3CC(=O)N([C@@H](C)CO)C[C@@H]2C)cc1	-6	-1	0	x	-3	42*
O=C(O)C[C@@H]1CC[C@H]2[C@@H](COC[C@H](O)CN2S(=O)(=O)c2ccc(F)cc2)O1	2	2	3	x	-5	6
C[C@@H]1CCCCO[C@@H](CN(C)C(=O)Cc2ccccc2)[C@@H](C)CN([C@H](C)CO)C(=O)c2cc(NS(=O)(=O)c3ccc(Cl)cc3)ccc2O1	-1	4	-2	x	-2	25*
O=C(C1CCCC1)N1CC[C@@H]2[C@@H](CO)Nc3ccc(-c4cccc(F)c4)cc3[C@@H]21	-3	-47	x	x	25*	-9
C[C@@H]1CN([C@H](C)CO)C(=O)c2cc(C#Cc3cccc(F)c3)cnc2O[C@@H]1CN(C)Cc1ccccn1	-3	3	0	x	-10	18
C[C@@H]1CCCCO[C@H](CN(C)Cc2ccc3c(c2)OCO3)[C@H](C)CN([C@@H](C)CO)C(=O)c2cc(NS(C)(=O)=O)ccc2O1	x	1	x	x	2	x
CCCN1[C@H](CO)[C@H](c2ccc(C3=CCCCC3)cc2)[C@@H]1CNS(C)(=O)=O	80*	-3	x	x	4	-8
C[C@H]1CN([C@@H](C)CO)C(=O)c2cc(NC(=O)Cn3cnnn3)ccc2O[C@H]1CN(C)Cc1ccc(-c2ccccc2)cc1	2	3	9	x	3	33*
CNC[C@@H]1OCc2ccccc2-c2ccccc2C(=O)N([C@@H](C)CO)C[C@@H]1C	-7	5	-1	x	4	33*!
COc1cccc(-c2cn(CC[C@@H]3CC[C@@H](NC(=O)CN(C)C)[C@@H](CO)O3)nn2)c1	0	0	7	x	-2	12
CCC1CCCCN1CCCNC(=O)C1CCN(c2nnc(-n3cccc3)s2)CC1 (configuration not stated)	-4	9	1	-1	9	1
O=C(C[C@@H]1C[C@@H]2c3cc(NC(=O)c4ccc5c(c4)OCO5)ccc3O[C@@H]2[C@H](CO)O1)NCc1cc(F)ccc1F	-11	-1	-2	x	-1	-1
C[C@H]1CN([C@@H](C)CO)C(=O)Cc2cc(NC(=O)Nc3ccc4c(c3)OCO4)ccc2O[C@H]1CN(C)C(=O)Nc1ccc(F)cc1	x	-1	-1	x	x	-6
COCCCNc1ccn2nc(-c3ccc(Cl)cc3)cc2n1	-9	-2	-1	x	-8	30*
CC1C/C(=C/c2ccccn2)C(=O)/C(=C/c2ccccn2)C1 (configuration not stated)	x	x	x	7	x	x
